Assay results: ChEMBL document CHEMBL5537160, “Design, Synthesis, Pharmacology, and In Silico Studies of (1S,2S,3S)-2-((S)-Amino(carboxy)methyl)-3-(carboxymethyl)cyclopropane-1-carboxylic Acid (LBG30300): A Picomolar Potency Subtype-Selective mGlu2 Receptor Agonist” (J Med Chem, 2024)
Calls of active or inactive are those of the source. The rule behind the calls is not given here.

What was measured:
[1] = biological target: T1, Metabotropic glutamate receptor 3 (Rattus norvegicus, UniProt P31422); assay: Agonist activity at SNAP tagged rat mGlu3 transfected HEK293 cells preincubated with antagonist LY-341495 followed by compound addition by TR-FRET assay; assay type: functional, cell-based
[2] = Half life in C57BL/6 mouse brain at 100 mg/kg, po by LC-MS/MS analysis; assay type: ADME, organism-based
[3] = Cmax in CSF of C57BL/6 mouse at 100 mg/kg, po by LC-MS/MS analysis; assay type: ADME, organism-based, Cerebrospinal fluid
[4] = Half life in C57BL/6 mouse plasma at 100 mg/kg, po by LC-MS/MS analysis; assay type: ADME, organism-based
[5] = Cmax in C57BL/6 mouse brain at 100 mg/kg, po by LC-MS/MS analysis; assay type: ADME, organism-based
[6] = biological target: T1, Metabotropic glutamate receptor 3; assay: Agonist activity at rat mGlu3; assay type: functional
[7] = Cmax in C57BL/6 mouse plasma at 100 mg/kg, po by LC-MS/MS analysis; assay type: ADME, organism-based
[8] = Cmax in C57BL/6 mouse brain at 10 mg/kg, iv measured after 4 hrs by LC-MS/MS analysis; assay type: ADME, organism-based
Method in brief: (§1)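 Mice given a single 10 mg/kg IV dose; plasma and brain concentrations sampled at 0.25, 1.0 and 4.0 h, means ± error per timepoint.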

[9] = biological target: Metabotropic glutamate receptor 6 (Rattus norvegicus, UniProt P35349); assay: Agonist activity at rat mGlu6 transfected in HEK293 cells co-transfected with chimeric Gqi9 incubated for 30 mins by IP-one HTRF assay; assay type: functional, cell-based
Method in brief: (§2)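 Rat group II/III receptor co-electroporated into HEK293 with chimeric Gqi9 and EAAC1 transporter, serum-free medium ≥2 h pre-assay. At 24 h post-transfection, Krebs wash, then 30 min compound exposure with 50 mM LiCl. IP1 accumulation quantified by HTRF kit, at least duplicate runs, mean of 2–5 experiments.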

[10] = biological target: T2, Metabotropic glutamate receptor 2 (Rattus norvegicus, UniProt P31421); assay: Agonist activity at rat mGlu2 transfected in HEK293 cells co-transfected with chimeric Gqi9 incubated for 30 mins by IP-one HTRF assay; assay type: functional, cell-based; method in brief: as §2
[11] = Cmax in C57BL/6 mouse brain at 10 mg/kg, iv measured after 1 hrs by LC-MS/MS analysis; assay type: ADME, organism-based; method in brief: as §1
[12] = biological target: Metabotropic glutamate receptor 5 (Rattus norvegicus) (UniProt P31424); assay: Antagonist activity at rat mGlu5 transfected in HEK293 cells by IP-one HTRF assay; assay type: functional, cell-based
Method in brief: (§3)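 HEK293 cells transiently electroporated with rat receptor plasmid plus EAAC1 Glu transporter, plated 150 000 cells/well on polyornithine, serum-free Glutamax DMEM ≥2 h before assay. At 24 h, washed in Krebs buffer and stimulated 30 min with compound in 50 mM LiCl. IP1 read by HTRF, at least duplicates, EC50 from 2–5 experiments.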

[13] = Cmax in C57BL/6 mouse plasma at 10 mg/kg, iv measured after 4 hrs by LC-MS/MS analysis; assay type: ADME, organism-based; method in brief: as §1
[14] = Unbound brain to plasma concentration ratio in C57BL/6 mouse at 10 mg/kg, iv […] by LC-MS/MS analysis; assay type: ADME, organism-based; conditions: read-out: K(p,uu,brain)
[15] = biological target: Metabotropic glutamate receptor 3 (Rattus norvegicus) (UniProt P31422); assay: Antagonist activity at rat mGlu3 transfected in HEK293 cells co-transfected with chimeric Gqi9 incubated for 30 mins by IP-one HTRF assay; assay type: functional, cell-based
[16] = biological target: Metabotropic glutamate receptor 1 (Rattus norvegicus, UniProt P23385); assay: Agonist activity at rat mGlu1 transfected in HEK293 cells by IP-one HTRF assay; assay type: functional, cell-based; method in brief: as §3
[17] = biological target: Metabotropic glutamate receptor 8 (Rattus norvegicus, UniProt P70579); assay: Agonist activity at rat mGlu8 transfected in HEK293 cells co-transfected with chimeric Gqi9 incubated for 30 mins by IP-one HTRF assay; assay type: functional, cell-based; method in brief: as §2
[18] = Half life in C57BL/6 mouse plasma at 10 mg/kg, iv by LC-MS/MS analysis; assay type: ADME, organism-based; method in brief: as §1
[19] = biological target: T2, Metabotropic glutamate receptor 2; assay: Agonist activity at SNAP tagged rat mGlu2 transfected HEK293 cells preincubated with antagonist LY-341495 followed by compound addition by TR-FRET assay; assay type: functional, cell-based
[20] = Cmax in C57BL/6 mouse plasma at 10 mg/kg, iv measured after 1 hr by LC-MS/MS analysis; assay type: ADME, organism-based; method in brief: as §1
[21] = biological target: T2, Metabotropic glutamate receptor 2; assay: Agonist activity at SNAP tagged rat mGlu2 transfected HEK293 cells by TR-FRET assay; assay type: functional, cell-based
[22] = biological target: Metabotropic glutamate receptor 8 (Rattus norvegicus) (UniProt P70579); assay: Antagonist activity at rat mGlu8 transfected in HEK293 cells co-transfected with chimeric Gqi9 incubated for 30 mins by IP-one HTRF assay; assay type: functional, cell-based; method in brief: as §2
[23] = biological target: Metabotropic glutamate receptor 7 (Rattus norvegicus, UniProt P35400); assay: Agonist activity at rat mGlu7 transfected in HEK293 cells co-transfected with chimeric Gqi9 incubated for 30 mins by IP-one HTRF assay; assay type: functional, cell-based; method in brief: as §2
[24] = biological target: Metabotropic glutamate receptor 5 (Rattus norvegicus, UniProt P31424); assay: Agonist activity at rat mGlu5 transfected in HEK293 cells by IP-one HTRF assay; assay type: functional, cell-based; conditions: read-out: EC50
Method in brief: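 HEK293 cells transiently electroporated with rat receptor plasmid plus the high-affinity Glu transporter EAAC1. Cells were grown in DMEM with 10% FBS and seeded on polyornithine-coated wells at 150 000 cells/well. Medium was switched to serum-free Glutamax DMEM ≥2 h before assay. At 24 h cells were washed in Krebs buffer and stimulated 30 min with agonist plus 50 mM LiCl. IP1 read by IP-One HTRF; ≥ duplicates.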

Rattus norvegicus [25] = species on record: Rattus norvegicus; assay: Selectivity ratio of EC50 for SNAP tagged rat mGlu3 to EC50 for SNAP tagged rat mGlu2
Method in brief: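 Ratio of EC50 at SNAP-tagged rat mGlu3 to mGlu2, both measured by TR-FRET conformational assay in HEK293 after LY341495 preincubation and washing; Lumi4-Tb/Green labeling, 337 nm excitation, 620/520 nm emission.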

Rattus norvegicus [26] = species on record: Rattus norvegicus; assay: Selectivity ratio of EC50 for rat mGlu3 to EC50 for rat Glu2
[27] = biological target: Metabotropic glutamate receptor 4 (Rattus norvegicus) (UniProt P31423); assay: Antagonist activity at rat mGlu4 transfected in HEK293 cells co-transfected with chimeric Gqi9 incubated for 30 mins by IP-one HTRF assay; assay type: functional, cell-based; method in brief: as §2
[28] = Cmax in C57BL/6 mouse brain at 10 mg/kg, iv measured after 0.25 hrs by LC-MS/MS analysis; assay type: ADME, organism-based; method in brief: as §1
[29] = biological target: Metabotropic glutamate receptor 7 (Rattus norvegicus) (UniProt P35400); assay: Antagonist activity at rat mGlu7 transfected in HEK293 cells co-transfected with chimeric Gqi9 incubated for 30 mins by IP-one HTRF assay; assay type: functional, cell-based; method in brief: as §2
[30] = biological target: Metabotropic glutamate receptor 6 (Rattus norvegicus) (UniProt P35349); assay: Antagonist activity at rat mGlu6 transfected in HEK293 cells co-transfected with chimeric Gqi9 incubated for 30 mins by IP-one HTRF assay; assay type: functional, cell-based; method in brief: as §2
[31] = biological target: Metabotropic glutamate receptor 2 (Rattus norvegicus) (UniProt P31421); assay: Antagonist activity at rat mGlu2 transfected in HEK293 cells co-transfected with chimeric Gqi9 incubated for 30 mins by IP-one HTRF assay; assay type: functional, cell-based
[32] = biological target: Metabotropic glutamate receptor 4 (Rattus norvegicus, UniProt P31423); assay: Agonist activity at rat mGlu4 transfected in HEK293 cells co-transfected with chimeric Gqi9 incubated for 30 mins by IP-one HTRF assay; assay type: functional, cell-based; method in brief: as §2
[33] = biological target: T1, Metabotropic glutamate receptor 3; assay: Agonist activity at rat mGlu3 transfected in HEK293 cells co-transfected with chimeric Gqi9 incubated for 30 mins by IP-one HTRF assay; assay type: functional, cell-based
[34] = Cmax in C57BL/6 mouse plasma at 10 mg/kg, iv measured after 0.25 hrs by LC-MS/MS analysis; assay type: ADME, organism-based; method in brief: as §1
[35] = biological target: Metabotropic glutamate receptor 1 (Rattus norvegicus) (UniProt P23385); assay: Antagonist activity at rat mGlu1 transfected in HEK293 cells by IP-one HTRF assay; assay type: functional, cell-based; method in brief: as §3
[36] = biological target: T2, Metabotropic glutamate receptor 2; assay: Agonist activity at rat mGlu2; assay type: functional
[37] = biological target: Metabotropic glutamate receptor 7 (Rattus norvegicus) (UniProt P35400); assay: Agonist activity at rat mGlu7 transfected in HEK293 cells co-transfected with chimeric Gqi9 at 3000 uM incubated for 30 mins by IP-one HTRF assay relative to control; assay type: functional, cell-based; conditions: filed as agonist
Method in brief: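 Rat receptor was co-electroporated into HEK293 cells with chimeric Gqi9, for phospholipase C coupling, and with the EAAC1 Glu transporter. Cells were seeded on polyornithine at 150 000 cells/well and moved to serum-free Glutamax DMEM ≥2 h before assay. At 24 h cells were washed in Krebs buffer and given compound at 3000 μM with 50 mM LiCl for 30 min. IP1 measured by HTRF kit; response expressed as % of control; ≥ duplicates.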

Chain of Metabotropic glutamate receptor 6 (P35349 whole entry): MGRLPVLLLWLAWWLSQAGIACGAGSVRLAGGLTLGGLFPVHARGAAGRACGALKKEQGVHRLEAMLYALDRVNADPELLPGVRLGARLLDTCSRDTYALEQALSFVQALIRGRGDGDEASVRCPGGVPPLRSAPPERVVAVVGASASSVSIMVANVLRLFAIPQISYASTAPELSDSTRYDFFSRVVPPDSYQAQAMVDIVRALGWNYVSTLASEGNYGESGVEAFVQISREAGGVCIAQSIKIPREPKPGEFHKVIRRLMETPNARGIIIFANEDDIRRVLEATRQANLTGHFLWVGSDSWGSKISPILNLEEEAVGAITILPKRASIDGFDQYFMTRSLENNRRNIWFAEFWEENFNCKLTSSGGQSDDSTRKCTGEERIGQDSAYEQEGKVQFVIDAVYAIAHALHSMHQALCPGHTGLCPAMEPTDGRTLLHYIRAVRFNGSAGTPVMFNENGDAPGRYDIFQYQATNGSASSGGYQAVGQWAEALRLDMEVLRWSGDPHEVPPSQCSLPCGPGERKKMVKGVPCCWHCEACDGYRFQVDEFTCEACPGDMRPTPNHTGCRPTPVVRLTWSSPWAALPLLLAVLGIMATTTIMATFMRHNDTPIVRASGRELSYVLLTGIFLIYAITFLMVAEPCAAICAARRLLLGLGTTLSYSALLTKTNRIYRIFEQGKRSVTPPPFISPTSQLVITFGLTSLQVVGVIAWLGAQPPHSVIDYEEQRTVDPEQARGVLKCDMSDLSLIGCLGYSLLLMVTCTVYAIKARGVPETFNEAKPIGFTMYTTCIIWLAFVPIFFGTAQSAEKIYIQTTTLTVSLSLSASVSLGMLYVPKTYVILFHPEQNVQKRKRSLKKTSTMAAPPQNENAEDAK
Chain of Metabotropic glutamate receptor 6 (Rattus norvegicus) (P35349 whole entry): as above
Chain of Metabotropic glutamate receptor 8 (Rattus norvegicus) (P70579 whole entry): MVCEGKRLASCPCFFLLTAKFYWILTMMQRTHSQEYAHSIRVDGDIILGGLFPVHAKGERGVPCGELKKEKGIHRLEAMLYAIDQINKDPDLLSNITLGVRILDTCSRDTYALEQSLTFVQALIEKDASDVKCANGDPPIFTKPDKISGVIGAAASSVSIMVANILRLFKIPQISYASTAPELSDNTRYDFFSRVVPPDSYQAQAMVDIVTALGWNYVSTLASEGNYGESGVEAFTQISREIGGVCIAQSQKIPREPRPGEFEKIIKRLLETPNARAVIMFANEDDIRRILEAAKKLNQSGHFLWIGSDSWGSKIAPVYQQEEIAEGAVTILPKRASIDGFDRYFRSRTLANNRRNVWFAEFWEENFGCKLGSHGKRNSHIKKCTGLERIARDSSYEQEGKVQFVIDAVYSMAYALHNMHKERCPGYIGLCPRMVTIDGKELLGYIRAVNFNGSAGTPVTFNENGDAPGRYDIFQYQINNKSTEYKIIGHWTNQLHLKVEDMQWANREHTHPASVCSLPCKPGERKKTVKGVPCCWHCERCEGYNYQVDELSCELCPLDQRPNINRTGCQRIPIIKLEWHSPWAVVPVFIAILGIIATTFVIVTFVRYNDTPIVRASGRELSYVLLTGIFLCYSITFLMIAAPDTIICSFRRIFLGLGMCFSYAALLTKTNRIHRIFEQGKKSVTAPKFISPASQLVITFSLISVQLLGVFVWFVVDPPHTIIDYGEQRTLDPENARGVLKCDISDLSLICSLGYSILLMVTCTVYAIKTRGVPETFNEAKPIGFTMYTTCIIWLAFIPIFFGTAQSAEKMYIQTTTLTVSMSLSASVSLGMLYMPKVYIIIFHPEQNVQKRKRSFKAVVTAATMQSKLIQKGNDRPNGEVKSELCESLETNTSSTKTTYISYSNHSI
Chain of Metabotropic glutamate receptor 8 (P70579 whole entry): as above
Chain of Metabotropic glutamate receptor 3 (Rattus norvegicus) (P31422 23-879 limits assumed): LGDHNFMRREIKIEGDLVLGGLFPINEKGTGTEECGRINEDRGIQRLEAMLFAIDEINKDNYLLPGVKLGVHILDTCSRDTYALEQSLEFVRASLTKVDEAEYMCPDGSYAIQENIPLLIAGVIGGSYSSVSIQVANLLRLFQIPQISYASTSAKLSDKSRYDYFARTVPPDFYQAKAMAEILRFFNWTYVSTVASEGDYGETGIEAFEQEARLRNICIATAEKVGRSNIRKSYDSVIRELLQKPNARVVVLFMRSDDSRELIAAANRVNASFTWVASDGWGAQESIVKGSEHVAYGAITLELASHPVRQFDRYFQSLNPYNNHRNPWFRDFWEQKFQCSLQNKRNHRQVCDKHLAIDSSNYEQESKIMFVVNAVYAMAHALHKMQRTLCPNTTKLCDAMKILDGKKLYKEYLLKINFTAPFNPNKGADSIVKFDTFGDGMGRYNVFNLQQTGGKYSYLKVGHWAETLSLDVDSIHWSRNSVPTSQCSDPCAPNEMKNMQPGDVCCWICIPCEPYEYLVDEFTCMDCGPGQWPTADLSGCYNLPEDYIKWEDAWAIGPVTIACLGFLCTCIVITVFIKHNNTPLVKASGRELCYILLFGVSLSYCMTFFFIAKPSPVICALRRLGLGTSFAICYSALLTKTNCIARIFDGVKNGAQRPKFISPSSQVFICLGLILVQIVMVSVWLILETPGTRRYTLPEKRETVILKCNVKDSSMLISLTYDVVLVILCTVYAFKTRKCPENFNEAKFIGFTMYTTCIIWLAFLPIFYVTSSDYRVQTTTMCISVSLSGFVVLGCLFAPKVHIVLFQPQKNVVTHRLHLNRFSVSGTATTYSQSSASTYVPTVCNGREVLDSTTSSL
Chain of Metabotropic glutamate receptor 4 (P31423 whole entry): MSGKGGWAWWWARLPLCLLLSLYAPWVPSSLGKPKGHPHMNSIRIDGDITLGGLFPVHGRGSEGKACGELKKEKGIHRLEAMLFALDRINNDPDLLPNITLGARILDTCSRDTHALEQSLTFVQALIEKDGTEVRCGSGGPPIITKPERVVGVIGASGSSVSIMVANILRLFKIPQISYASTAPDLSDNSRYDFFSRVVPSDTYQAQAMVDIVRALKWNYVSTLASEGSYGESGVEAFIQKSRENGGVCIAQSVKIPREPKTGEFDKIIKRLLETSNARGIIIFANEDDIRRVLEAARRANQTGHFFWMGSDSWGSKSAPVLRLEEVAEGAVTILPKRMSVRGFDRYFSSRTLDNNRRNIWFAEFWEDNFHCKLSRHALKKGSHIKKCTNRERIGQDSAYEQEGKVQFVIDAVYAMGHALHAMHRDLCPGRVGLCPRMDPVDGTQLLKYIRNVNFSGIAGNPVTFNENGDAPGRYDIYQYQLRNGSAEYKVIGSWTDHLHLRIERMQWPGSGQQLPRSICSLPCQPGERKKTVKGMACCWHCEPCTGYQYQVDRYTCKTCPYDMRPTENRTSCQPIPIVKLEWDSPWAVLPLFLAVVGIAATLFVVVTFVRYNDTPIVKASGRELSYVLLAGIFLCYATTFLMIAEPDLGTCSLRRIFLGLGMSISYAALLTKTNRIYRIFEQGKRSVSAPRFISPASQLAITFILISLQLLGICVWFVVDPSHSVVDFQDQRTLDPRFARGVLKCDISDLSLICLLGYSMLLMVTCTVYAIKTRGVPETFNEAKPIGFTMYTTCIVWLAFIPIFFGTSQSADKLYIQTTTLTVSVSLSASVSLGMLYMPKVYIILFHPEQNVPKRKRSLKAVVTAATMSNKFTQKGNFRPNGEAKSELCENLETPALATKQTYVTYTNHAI
Chain of Metabotropic glutamate receptor 4 (Rattus norvegicus) (P31423 whole entry): as above
Chain of Metabotropic glutamate receptor 2 (Rattus norvegicus) (P31421 19-872 limits assumed): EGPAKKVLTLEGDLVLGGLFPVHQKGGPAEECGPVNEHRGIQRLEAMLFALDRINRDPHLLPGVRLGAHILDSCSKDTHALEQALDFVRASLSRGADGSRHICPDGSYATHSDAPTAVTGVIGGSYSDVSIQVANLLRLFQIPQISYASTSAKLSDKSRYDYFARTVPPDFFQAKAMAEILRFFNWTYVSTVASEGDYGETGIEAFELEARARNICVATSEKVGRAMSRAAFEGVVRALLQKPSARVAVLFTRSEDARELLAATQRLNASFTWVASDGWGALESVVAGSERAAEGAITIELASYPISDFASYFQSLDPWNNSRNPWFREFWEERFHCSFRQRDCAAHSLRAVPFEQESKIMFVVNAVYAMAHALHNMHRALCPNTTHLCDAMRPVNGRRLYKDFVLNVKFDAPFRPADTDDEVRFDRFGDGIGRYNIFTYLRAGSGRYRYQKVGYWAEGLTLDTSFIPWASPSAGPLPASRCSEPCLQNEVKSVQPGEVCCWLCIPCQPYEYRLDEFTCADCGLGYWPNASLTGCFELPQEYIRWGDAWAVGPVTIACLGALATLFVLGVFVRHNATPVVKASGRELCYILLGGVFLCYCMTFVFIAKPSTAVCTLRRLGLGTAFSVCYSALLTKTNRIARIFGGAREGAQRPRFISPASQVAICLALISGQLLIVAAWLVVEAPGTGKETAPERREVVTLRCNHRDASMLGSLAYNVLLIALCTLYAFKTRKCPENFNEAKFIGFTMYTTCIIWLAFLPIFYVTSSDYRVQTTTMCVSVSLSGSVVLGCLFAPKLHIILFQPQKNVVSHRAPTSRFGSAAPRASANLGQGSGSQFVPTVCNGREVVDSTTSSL

| SMILES | EC50 [1] [µM] | EC50 [6] [µM] | EC50 ([9]; read-out: EC50) [µM] | EC50 ([9]; read-out: pEC50 (converted)) [µM] | Activity [12] | Activity [15] | EC50 [16] [µM] | EC50 ([17]; read-out: EC50) [µM] | EC50 ([17]; read-out: pEC50 (converted)) [µM] | Activity [22] | EC50 [23] [µM] | EC50 [24] [µM] | Activity [27] | Activity [29] | Activity [30] | Activity [31] | EC50 ([32]; read-out: EC50) [µM] | EC50 [33] [µM] | Activity [35] | further results |
| --- | --- | --- | --- | --- | --- | --- | --- | --- | --- | --- | --- | --- | --- | --- | --- | --- | --- | --- | --- | --- |
| N[C@@]1(C(=O)O)CC[C@H]2[C@H](C(=O)O)[C@H]21 | 4.8 | 0.027 |  |  |  |  |  |  |  |  |  |  |  |  |  |  |  |  |  | half-life [2]: 69 h; Cmax [3]: 14 ng/g; half-life [4]: 6.8 h; Cmax [5]: 76 ng/g; Cmax [7]: 2120 ng/mL |
| Cl.N[C@H](C(=O)O)[C@H]1[C@H](CC(=O)O)[C@@H]1C(=O)O | 11.5 |  | 0.28 | 0.245 | inactive | inactive | > 30 | 0.097 | 0.0355 | inactive | > 30 | > 30 | inactive | inactive | inactive | inactive | 0.11 | 0.373 | inactive | Cmax [8]: 68 ng/g; EC50 ([10]; read-out: EC50): 0.001 µM; EC50 ([10]; read-out: pEC50 (converted)): 0.000575 µM; Cmax [11]: 75 ng/g; Cmax [13]: 50 ng/mL; Kp uu [14]: 0.02; half-life [18]: 0.5 h; EC50 [19]: 0.022 µM; Cmax [20]: 583 ng/mL; EC50 ([21]; read-out: EC50): 0.013 µM; EC50 ([21]; read-out: pEC50 (converted)): 0.0224 µM; Ratio EC50 (Rattus norvegicus [25]): 513; Ratio EC50 (Rattus norvegicus [26]): 620; Cmax [28]: 86 ng/g; EC50 ([32]; read-out: pEC50 (converted)): 0.0355 µM; Cmax [34]: 5360 ng/mL |
| N[C@H](C(=O)O)[C@H]1[C@@H](CO)[C@@H]1C(=O)O |  | 0.007 |  |  |  |  |  |  |  |  |  |  |  |  |  |  |  |  |  | EC50 [36]: 0.004 µM |
| C[C@@]1(C(=O)O)C[C@H]1[C@H](N)C(=O)O |  |  | 2.5 |  | inactive | inactive | 5.5 | > 30 |  | inactive | > 30 | 12 | inactive | inactive | inactive | inactive | > 30 | 1.88 | inactive |  |
| N[C@@H](CCP(=O)(O)O)C(=O)O |  |  |  | 2.29 | inactive | inactive |  | 0.29 | 0.174 | inactive |  |  | inactive | inactive | inactive | inactive | 0.18 |  | inactive | Activity [37]: 100% |
